Measurements from ChEMBL document CHEMBL1275458, “First molecular characterization of group B streptococci with reduced penicillin susceptibility” (2008).
In brackets after ≈: the same amount, converted by molar mass.

Legend:
Streptococcus agalactiae [1] = assay: Antimicrobial activity against penicillin-resistant Streptococcus agalactiae B10 by agar dilution method; format: functional
Outline: (§1)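 Agar dilution MICs run per the CLSI recommendation. S. pneumoniae ATCC 49619 was included as the quality control strain. β-lactams tested were penicillin G, penicillin V, ampicillin, oxacillin, cefazolin, cefepime, cefotaxime, ceftizoxime and meropenem. Test strains were S. agalactiae clinical sputum isolates and ATCC strains BAA-611 and 12403.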

Streptococcus agalactiae [2] = assay: Antimicrobial activity against penicillin-resistant Streptococcus agalactiae B516 by agar dilution method; format: functional; outline: as §1
Streptococcus agalactiae [3] = assay: Antimicrobial activity against penicillin-resistant Streptococcus agalactiae B12 by agar dilution method; format: functional; outline: as §1
Streptococcus agalactiae [4] = assay: Antimicrobial activity against penicillin-resistant Streptococcus agalactiae B7 by agar dilution method; format: functional; outline: as §1
Streptococcus agalactiae [5] = assay: Antimicrobial activity against penicillin-resistant Streptococcus agalactiae B1 by agar dilution method; format: functional; outline: as §1
Streptococcus agalactiae [6] = assay: Antimicrobial activity against penicillin-resistant Streptococcus agalactiae B513 by agar dilution method; format: functional; outline: as §1
Streptococcus agalactiae [7] = assay: Antimicrobial activity against penicillin-resistant Streptococcus agalactiae B68 by agar dilution method; format: functional; outline: as §1
Streptococcus agalactiae [8] = assay: Antimicrobial activity against penicillin-resistant Streptococcus agalactiae ATCC BAA-611 harboring PBP-2X V405A mutant gene by agar dilution method; format: functional; outline: as §1
Streptococcus agalactiae [9] = assay: Antimicrobial activity against penicillin-resistant Streptococcus agalactiae B503 by agar dilution method; format: functional; outline: as §1
Streptococcus pneumoniae = assay: Antimicrobial activity against Streptococcus pneumoniae ATCC 49619 by agar dilution method; format: functional
Outline: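 MIC by agar dilution per CLSI recommendations. The strain is a penicillin-susceptible S. pneumoniae quality-control strain, run alongside the clinical GBS isolates. β-lactams tested were penicillin G, penicillin V, ampicillin, oxacillin, cefazolin, cefepime, cefotaxime, ceftizoxime and meropenem.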

Streptococcus agalactiae [10] = assay: Antimicrobial activity against penicillin-resistant Streptococcus agalactiae B502 by agar dilution method; format: functional; outline: as §1
Streptococcus agalactiae [11] = assay: Antimicrobial activity against penicillin-resistant Streptococcus agalactiae B6 by agar dilution method; format: functional; outline: as §1
Streptococcus agalactiae [12] = assay: Antimicrobial activity against penicillin-susceptible Streptococcus agalactiae ATCC 12403 by agar dilution method
Streptococcus agalactiae [13] = assay: Antimicrobial activity against penicillin-resistant Streptococcus agalactiae ATCC BAA-611 harboring PBP-2X Q557E mutant gene by agar dilution method; format: functional; outline: as §1
Streptococcus agalactiae [14] = assay: Antimicrobial activity against penicillin-resistant Streptococcus agalactiae B8 by agar dilution method; format: functional; outline: as §1
Streptococcus agalactiae [15] = assay: Antimicrobial activity against penicillin-resistant Streptococcus agalactiae B40 by agar dilution method; format: functional; outline: as §1
Streptococcus agalactiae [16] = assay: Antimicrobial activity against penicillin-susceptible Streptococcus agalactiae ATCC BAA-611 by agar dilution method
Streptococcus agalactiae [17] = assay: Antimicrobial activity against penicillin-resistant Streptococcus agalactiae B514 by agar dilution method; format: functional; outline: as §1
Streptococcus agalactiae [18] = assay: Antimicrobial activity against penicillin-resistant Streptococcus agalactiae B60 by agar dilution method; format: functional; outline: as §1

SMILES | MIC (Streptococcus agalactiae [1]) [µg/mL] | MIC (Streptococcus agalactiae [2]) [µg/mL] | MIC (Streptococcus agalactiae [3]) [µg/mL] | MIC (Streptococcus agalactiae [4]) [µg/mL] | MIC (Streptococcus agalactiae [5]) [µg/mL] | MIC (Streptococcus agalactiae [6]) [µg/mL] | MIC (Streptococcus agalactiae [7]) [µg/mL] | MIC (Streptococcus agalactiae [8]) [µg/mL] | MIC (Streptococcus agalactiae [9]) [µg/mL] | MIC (Streptococcus pneumoniae) [µg/mL] | MIC (Streptococcus agalactiae [10]) [µg/mL] | MIC (Streptococcus agalactiae [11]) [µg/mL] | MIC (Streptococcus agalactiae [12]) [µg/mL] | MIC (Streptococcus agalactiae [13]) [µg/mL] | MIC (Streptococcus agalactiae [14]) [µg/mL] | MIC (Streptococcus agalactiae [15]) [µg/mL] | MIC (Streptococcus agalactiae [16]) [µg/mL] | MIC (Streptococcus agalactiae [17]) [µg/mL] | MIC (Streptococcus agalactiae [18]) [µg/mL]
CC1(C)S[C@@H]2[C@H](NC(=O)[C@H](N)c3ccccc3)C(=O)N2[C@H]1C(=O)O [AMPICILLIN] | 0.12 (≈ 0.343 µM) | 0.25 (≈ 0.715 µM) | 0.25 (≈ 0.715 µM) | 0.12 (≈ 0.343 µM) | 0.12 (≈ 0.343 µM) | 0.5 (≈ 1.43 µM) | 0.5 (≈ 1.43 µM) | 0.25 (≈ 0.715 µM) | 0.5 (≈ 1.43 µM) | 0.12 (≈ 0.343 µM) | 0.5 (≈ 1.43 µM) | 0.12 (≈ 0.343 µM) | 0.12 (≈ 0.343 µM) | 0.12 (≈ 0.343 µM) | 0.5 (≈ 1.43 µM) | 0.12 (≈ 0.343 µM) | 0.12 (≈ 0.343 µM) | 0.5 (≈ 1.43 µM) | 0.25 (≈ 0.715 µM)
C[C@@H](O)[C@H]1C(=O)N2C(C(=O)O)=C(S[C@@H]3CN[C@H](C(=O)N(C)C)C3)[C@H](C)[C@H]12 [MEROPENEM] | 0.06 (≈ 0.156 µM) | 0.12 (≈ 0.313 µM) | 0.25 (≈ 0.652 µM) | 0.25 (≈ 0.652 µM) | 0.06 (≈ 0.156 µM) | 0.25 (≈ 0.652 µM) | 0.12 (≈ 0.313 µM) | 0.12 (≈ 0.313 µM) | 0.12 (≈ 0.313 µM) | 0.06 (≈ 0.156 µM) | 0.25 (≈ 0.652 µM) | 0.06 (≈ 0.156 µM) | 0.03 (≈ 0.0782 µM) | 0.12 (≈ 0.313 µM) | 0.12 (≈ 0.313 µM) | 0.06 (≈ 0.156 µM) | 0.03 (≈ 0.0782 µM) | 0.25 (≈ 0.652 µM) | 0.12 (≈ 0.313 µM)
Cc1onc(-c2ccccc2)c1C(=O)N[C@@H]1C(=O)N2[C@@H]1SC(C)(C)[C@@H]2C(=O)O [OXACILLIN] | 4 (≈ 9.96 µM) | 4 (≈ 9.96 µM) | 4 (≈ 9.96 µM) | 2 (≈ 4.98 µM) | 4 (≈ 9.96 µM) | 8 (≈ 19.9 µM) | 4 (≈ 9.96 µM) | 2 (≈ 4.98 µM) | 2 (≈ 4.98 µM) | 1 (≈ 2.49 µM) | 4 (≈ 9.96 µM) | 4 (≈ 9.96 µM) | 0.25 (≈ 0.623 µM) | 4 (≈ 9.96 µM) | 4 (≈ 9.96 µM) | 8 (≈ 19.9 µM) | 0.25 (≈ 0.623 µM) | 4 (≈ 9.96 µM) | 4 (≈ 9.96 µM)
CC1(C)S[C@@H]2[C@H](NC(=O)COc3ccccc3)C(=O)N2[C@H]1C(=O)O [PENICILLIN V] | 0.25 (≈ 0.713 µM) | 0.25 (≈ 0.713 µM) | 0.5 (≈ 1.43 µM) | 0.12 (≈ 0.342 µM) | 0.25 (≈ 0.713 µM) | 1 (≈ 2.85 µM) | 0.25 (≈ 0.713 µM) | 0.12 (≈ 0.342 µM) | 0.12 (≈ 0.342 µM) | 0.5 (≈ 1.43 µM) | 0.25 (≈ 0.713 µM) | 0.5 (≈ 1.43 µM) | 0.03 (≈ 0.0856 µM) | 0.5 (≈ 1.43 µM) | 0.25 (≈ 0.713 µM) | 0.5 (≈ 1.43 µM) | 0.03 (≈ 0.0856 µM) | 0.25 (≈ 0.713 µM) | 0.25 (≈ 0.713 µM)
CO/N=C(\C(=O)N[C@@H]1C(=O)N2C(C(=O)O)=CCS[C@H]12)c1csc(N)n1 [CEFTIZOXIME] | 16 (≈ 41.7 µM) | 16 (≈ 41.7 µM) | 32 (≈ 83.5 µM) | 4 (≈ 10.4 µM) | 128 (≈ 334 µM) | 64 (≈ 167 µM) | 4 (≈ 10.4 µM) | 16 (≈ 41.7 µM) | 16 (≈ 41.7 µM) | 0.12 (≈ 0.313 µM) | 16 (≈ 41.7 µM) | 32 (≈ 83.5 µM) | 0.12 (≈ 0.313 µM) | 32 (≈ 83.5 µM) | 64 (≈ 167 µM) | 32 (≈ 83.5 µM) | 0.12 (≈ 0.313 µM) | 32 (≈ 83.5 µM) | 32 (≈ 83.5 µM)
CO/N=C(\C(=O)N[C@@H]1C(=O)N2C(C(=O)[O-])=C(C[N+]3(C)CCCC3)CS[C@H]12)c1csc(N)n1 [CEFEPIME] | 0.25 (≈ 0.52 µM) | 0.5 (≈ 1.04 µM) | 0.5 (≈ 1.04 µM) | 0.25 (≈ 0.52 µM) | 0.5 (≈ 1.04 µM) | 1 (≈ 2.08 µM) | 0.5 (≈ 1.04 µM) | 0.5 (≈ 1.04 µM) | 0.25 (≈ 0.52 µM) | 0.03 (≈ 0.0624 µM) | 0.5 (≈ 1.04 µM) | 0.25 (≈ 0.52 µM) | 0.06 (≈ 0.125 µM) | 0.5 (≈ 1.04 µM) | 0.5 (≈ 1.04 µM) | 0.25 (≈ 0.52 µM) | 0.06 (≈ 0.125 µM) | 0.5 (≈ 1.04 µM) | 0.25 (≈ 0.52 µM)
CC1(C)S[C@@H]2[C@H](NC(=O)Cc3ccccc3)C(=O)N2[C@H]1C(=O)O [PENICILLIN G] | 0.5 (≈ 1.5 µM) | 0.25 (≈ 0.748 µM) | 0.25 (≈ 0.748 µM) | 0.25 (≈ 0.748 µM) | 0.5 (≈ 1.5 µM) | 1 (≈ 2.99 µM) | 0.5 (≈ 1.5 µM) | 0.25 (≈ 0.748 µM) | 0.25 (≈ 0.748 µM) | 0.25 (≈ 0.748 µM) | 0.5 (≈ 1.5 µM) | 0.25 (≈ 0.748 µM) | 0.06 (≈ 0.179 µM) | 0.5 (≈ 1.5 µM) | 0.25 (≈ 0.748 µM) | 0.5 (≈ 1.5 µM) | 0.06 (≈ 0.179 µM) | 0.25 (≈ 0.748 µM) | 0.25 (≈ 0.748 µM)
Cc1nnc(SCC2=C(C(=O)O)N3C(=O)[C@@H](NC(=O)Cn4cnnn4)[C@H]3SC2)s1 [CEFAZOLIN] | 1 (≈ 2.2 µM) | 0.5 (≈ 1.1 µM) | 1 (≈ 2.2 µM) | 0.5 (≈ 1.1 µM) | 2 (≈ 4.4 µM) | 1 (≈ 2.2 µM) | 0.5 (≈ 1.1 µM) | 0.5 (≈ 1.1 µM) | 0.5 (≈ 1.1 µM) | 1 (≈ 2.2 µM) | 0.5 (≈ 1.1 µM) | 1 (≈ 2.2 µM) | 0.12 (≈ 0.264 µM) | 2 (≈ 4.4 µM) | 1 (≈ 2.2 µM) | 1 (≈ 2.2 µM) | 0.12 (≈ 0.264 µM) | 1 (≈ 2.2 µM) | 1 (≈ 2.2 µM)
CO/N=C(\C(=O)N[C@@H]1C(=O)N2C(C(=O)O)=C(COC(C)=O)CS[C@H]12)c1csc(N)n1 [CEFOTAXIME] | 0.5 (≈ 1.1 µM) | 0.25 (≈ 0.549 µM) | 0.5 (≈ 1.1 µM) | 0.12 (≈ 0.263 µM) | 2 (≈ 4.39 µM) | 1 (≈ 2.2 µM) | 0.25 (≈ 0.549 µM) | 0.12 (≈ 0.263 µM) | 0.25 (≈ 0.549 µM) | 0.03 (≈ 0.0659 µM) | 0.25 (≈ 0.549 µM) | 1 (≈ 2.2 µM) | 0.06 (≈ 0.132 µM) | 0.5 (≈ 1.1 µM) | 0.25 (≈ 0.549 µM) | 0.5 (≈ 1.1 µM) | 0.06 (≈ 0.132 µM) | 0.25 (≈ 0.549 µM) | 0.25 (≈ 0.549 µM)
